Experimental data published in ChEMBL document CHEMBL4689842, “EUbOPEN Chemogenomics Library wave 1” (2021).

Test system: U2OS
Assay: Multiplex assay against U2OS
Format: toxicity, cell-based
Settings: human
Outline: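 Phenotypes for tubulin, mitochondrial mass and membrane permeability are expressed as per cents of healthy-nucleus cells. Cells were stained live at seeding with Hoechst33342, BioTracker Green Microtubule Cytoskeleton Dye, MitoTracker Red and Annexin V Alexa Fluor 680, then imaged after compound addition on a CQ1 microscope at 37°C and 5% CO2. Machine-learning gating in CellPathfinder separated Hoechst high-intensity objects from normal cells, divided normal cells by nuclear state (healthy, pyknosed, fragmented) and divided pyknosed cells into mitotic or apoptotic.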

[1] = 12 h, 1 µM, compound concentration 1 uM, replicate 1
[2] = 12 h, 1 µM, compound concentration 1 uM, replicate 2
[3] = 12 h, 10 µM, compound concentration 10 uM, replicate 1
[4] = 12 h, 10 µM, compound concentration 10 uM, replicate 2
[5] = 24 h, 1 µM, compound concentration 1 uM, replicate 1
[6] = 24 h, 1 µM, compound concentration 1 uM, replicate 2
[7] = 24 h, 10 µM, compound concentration 10 uM, replicate 1
[8] = 24 h, 10 µM, compound concentration 10 uM, replicate 2
[9] = 48 h, 1 µM, compound concentration 1 uM, replicate 1
[10] = 48 h, 1 µM, compound concentration 1 uM, replicate 2
[11] = 48 h, 10 µM, compound concentration 10 uM, replicate 1
[12] = 48 h, 10 µM, compound concentration 10 uM, replicate 2

For `CCn1c(-c2nonc2N)nc2cnc(Oc3cccc(NC(=O)c4ccc(OCCN5CCOCC5)cc4)c3)cc21` [GSK-269962A], the “Population Apoptotic (%)” value [1] was 43%, the “Population Fragmented Nuclei (%)” value [1] was 14% and the “Population Healthy Nuclei (%)” value [1] was 64%. The “Population Hoechst High Intensity Objects (%)” value [1] was 12%, the “Population Membrane Permeable-Phenotype (%)” value [1] was 13% and the “Population Mitochondria Different-Phenotype (%)” value [1] was 17%. For the same compound, the “Population Mitotic Cells (%)” value [1] was 56%, the “Population Normal (%)” value [1] was 87% and the “Population Pyknosed Nuclei (%)” value [1] was 21%. For the same compound, the “Population Tubulin-Different-Phenotype (%)” value [1] was 13%, the “Total Cell Count” value [1] was 156 and the “Population Apoptotic (%)” value [2] was 20%. For the same compound, the “Population Fragmented Nuclei (%)” value [2] was 20%, the “Population Healthy Nuclei (%)” value [2] was 72% and the “Population Hoechst High Intensity Objects (%)” value [2] was 2%. For the same compound, the “Population Membrane Permeable-Phenotype (%)” value [2] was 14%, the “Population Mitochondria Different-Phenotype (%)” value [2] was 16% and the “Population Mitotic Cells (%)” value [2] was 80%. The “Population Normal (%)” value [2] was 97%, the “Population Pyknosed Nuclei (%)” value [2] was 7% and the “Population Tubulin-Different-Phenotype (%)” value [2] was 14%. For the same compound, the “Total Cell Count” value [2] was 45, the “Population Apoptotic (%)” value [3] was 50% and the “Population Fragmented Nuclei (%)” value [3] was 15%. For the same compound, the “Population Healthy Nuclei (%)” value [3] was 53%, the “Population Hoechst High Intensity Objects (%)” value [3] was 10% and the “Population Membrane Permeable-Phenotype (%)” value [3] was 36%. The “Population Mitochondria Different-Phenotype (%)” value [3] was 94%, the “Population Mitotic Cells (%)” value [3] was 49% and the “Population Normal (%)” value [3] was 90%. The “Population Pyknosed Nuclei (%)” value [3] was 30%, the “Total Cell Count” value [3] was 121 and the “Population Apoptotic (%)” value [4] was 31%. The “Population Fragmented Nuclei (%)” value [4] was 20%, the “Population Healthy Nuclei (%)” value [4] was 57% and the “Population Hoechst High Intensity Objects (%)” value [4] was 7%. For the same compound, the “Population Membrane Permeable-Phenotype (%)” value [4] was 45%, the “Population Mitochondria Different-Phenotype (%)” value [4] was 97% and the “Population Mitotic Cells (%)” value [4] was 68%. The “Population Normal (%)” value [4] was 92%, the “Population Pyknosed Nuclei (%)” value [4] was 22% and the “Population Tubulin-Different-Phenotype (%)” value [4] was 100%. The “Total Cell Count” value [4] was 71, the “Population Apoptotic (%)” value [5] was 43% and the “Population Fragmented Nuclei (%)” value [5] was 10%. For the same compound, the “Population Healthy Nuclei (%)” value [5] was 71%, the “Population Hoechst High Intensity Objects (%)” value [5] was 7% and the “Population Membrane Permeable-Phenotype (%)” value [5] was 6%. The “Population Mitochondria Different-Phenotype (%)” value [5] was 18%, the “Population Mitotic Cells (%)” value [5] was 56% and the “Population Normal (%)” value [5] was 92%. For the same compound, the “Population Pyknosed Nuclei (%)” value [5] was 17%, the “Population Tubulin-Different-Phenotype (%)” value [5] was 8% and the “Total Cell Count” value [5] was 174. For the same compound, the “Population Apoptotic (%)” value [6] was 75%, the “Population Fragmented Nuclei (%)” value [6] was 11% and the “Population Healthy Nuclei (%)” value [6] was 77%. For the same compound, the “Population Hoechst High Intensity Objects (%)” value [6] was 2%, the “Population Membrane Permeable-Phenotype (%)” value [6] was 1% and the “Population Mitochondria Different-Phenotype (%)” value [6] was 10%. For the same compound, the “Population Mitotic Cells (%)” value [6] was 25%, the “Population Normal (%)” value [6] was 97% and the “Population Pyknosed Nuclei (%)” value [6] was 11%. For the same compound, the “Population Tubulin-Different-Phenotype (%)” value [6] was 14%, the “Total Cell Count” value [6] was 59 and the “Population Apoptotic (%)” value [7] was 70%. The “Population Fragmented Nuclei (%)” value [7] was 13%, the “Population Healthy Nuclei (%)” value [7] was 55% and the “Population Hoechst High Intensity Objects (%)” value [7] was 9%. For the same compound, the “Population Membrane Permeable-Phenotype (%)” value [7] was 52%, the “Population Mitochondria Different-Phenotype (%)” value [7] was 98% and the “Population Mitotic Cells (%)” value [7] was 29%. The “Population Normal (%)” value [7] was 90%, the “Population Pyknosed Nuclei (%)” value [7] was 30% and the “Total Cell Count” value [7] was 138. The “Population Apoptotic (%)” value [8] was 53%, the “Population Fragmented Nuclei (%)” value [8] was 30% and the “Population Healthy Nuclei (%)” value [8] was 52%. The “Population Hoechst High Intensity Objects (%)” value [8] was 5%, the “Population Membrane Permeable-Phenotype (%)” value [8] was 67% and the “Population Mitochondria Different-Phenotype (%)” value [8] was 97%. The “Population Mitotic Cells (%)” value [8] was 46%, the “Population Normal (%)” value [8] was 94% and the “Population Pyknosed Nuclei (%)” value [8] was 17%. For the same compound, the “Population Tubulin-Different-Phenotype (%)” value [8] was 100%, the “Total Cell Count” value [8] was 73 and the “Population Apoptotic (%)” value [9] was 48%. The “Population Fragmented Nuclei (%)” value [9] was 14%, the “Population Healthy Nuclei (%)” value [9] was 70% and the “Population Hoechst High Intensity Objects (%)” value [9] was 4%. The “Population Membrane Permeable-Phenotype (%)” value [9] was 7%, the “Population Mitochondria Different-Phenotype (%)” value [9] was 22% and the “Population Mitotic Cells (%)” value [9] was 52%. The “Population Normal (%)” value [9] was 95%, the “Population Pyknosed Nuclei (%)” value [9] was 15% and the “Population Tubulin-Different-Phenotype (%)” value [9] was 7%. The “Total Cell Count” value [9] was 230, the “Population Apoptotic (%)” value [10] was 33% and the “Population Fragmented Nuclei (%)” value [10] was 10%. For the same compound, the “Population Healthy Nuclei (%)” value [10] was 81%, the “Population Hoechst High Intensity Objects (%)” value [10] was 7% and the “Population Membrane Permeable-Phenotype (%)” value [10] was 8%. The “Population Mitochondria Different-Phenotype (%)” value [10] was 11%, the “Population Mitotic Cells (%)” value [10] was 66% and the “Population Normal (%)” value [10] was 92%. For the same compound, the “Population Pyknosed Nuclei (%)” value [10] was 9%, the “Population Tubulin-Different-Phenotype (%)” value [10] was 17% and the “Total Cell Count” value [10] was 82. The “Population Apoptotic (%)” value [11] was 64%, the “Population Fragmented Nuclei (%)” value [11] was 21% and the “Population Healthy Nuclei (%)” value [11] was 43%. The “Population Hoechst High Intensity Objects (%)” value [11] was 6%, the “Population Membrane Permeable-Phenotype (%)” value [11] was 71% and the “Population Mitochondria Different-Phenotype (%)” value [11] was 100%. For the same compound, the “Population Mitotic Cells (%)” value [11] was 35%, the “Population Normal (%)” value [11] was 93% and the “Population Pyknosed Nuclei (%)” value [11] was 34%. The “Population Tubulin-Different-Phenotype (%)” value [11] was 100%, the “Total Cell Count” value [11] was 169 and the “Population Apoptotic (%)” value [12] was 57%. The “Population Fragmented Nuclei (%)” value [12] was 13%, the “Population Healthy Nuclei (%)” value [12] was 59% and the “Population Hoechst High Intensity Objects (%)” value [12] was 10%. The “Population Membrane Permeable-Phenotype (%)” value [12] was 87%, the “Population Mitochondria Different-Phenotype (%)” value [12] was 97% and the “Population Mitotic Cells (%)” value [12] was 42%. The “Population Normal (%)” value [12] was 89%, the “Population Pyknosed Nuclei (%)” value [12] was 27% and the “Total Cell Count” value [12] was 108.
